Measurements taken from ChEMBL document CHEMBL3421562, “Bioactive prenylated xanthones from the young fruits and flowers of Garcinia cowa” (J Nat Prod, 2015).
In brackets after ≈: the same amount, converted by molar mass.

Experiments:
[1] = tested on: Bacillus cereus; assay: Antibacterial activity against Bacillus cereus TISTR 688 by 2-fold serial dilution method; type: functional
[2] = tested on: Bacillus subtilis; assay: Antibacterial activity against Bacillus subtilis TISTR 008 by 2-fold serial dilution method; type: functional
[3] = tested on: Staphylococcus aureus; assay: Antibacterial activity against Staphylococcus aureus TISTR 1466 by 2-fold serial dilution method; type: functional
[4] = tested on: Escherichia coli; assay: Antibacterial activity against Escherichia coli TISTR 780 by 2-fold serial dilution method; type: functional
[5] = tested on: Salmonella typhimurium; assay: Antibacterial activity against Salmonella typhimurium TISTR 292 by 2-fold serial dilution method; type: functional, Salmonella enterica subsp. enterica serovar Typhimurium
[6] = tested on: Pseudomonas aeruginosa; assay: Antibacterial activity against Pseudomonas aeruginosa TISTR 884 by 2-fold serial dilution method; type: functional
[7] = tested on: Saccharomyces cerevisiae; assay: Inhibition of Saccharomyces cerevisiae alpha-glucosidase using p-nitrophenyl alpha-D-glucoside as substrate at 100 uM preincubated for 0.5 hrs followed by substrate addition measured after 1 hr by colorimetric method relative to control
Procedure, shortened: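 Test compound at 100 μM; enzyme (0.4 U/mL) preincubated with compound 0.5 h at 37 °C in 50 mM K2HPO4−KH2PO4 buffer, 10% DMSO final; reaction started with p-nitrophenyl α-D-glucoside (3 mM), 1 h at 37 °C; stopped with 0.1 M Na2CO3; absorbance read at 405 nm; percent inhibition.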

[8] = Inhibition of Saccharomyces cerevisiae alpha-glucosidase using p-nitrophenyl alpha-D-glucoside as substrate preincubated for 0.5 hrs followed by substrate addition measured after 1 hr by colorimetric method
Procedure, shortened: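 Enzyme (0.4 U/mL) and compound preincubated 0.5 h at 37 °C in 50 mM K2HPO4−KH2PO4 buffer, final DMSO 10%; p-nitrophenyl α-D-glucoside (3 mM) added, further 1 h at 37 °C; terminated with 0.1 M Na2CO3, A405 read immediately as relative hydrolysis rate; IC50 determined; acarbose positive control.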

Compound	MIC [1]	MIC [2]	MIC [3]	MIC [4]	MIC ([5]; Salmonella enterica)	MIC [6]	inhibition [7]	IC50 [8]	MIC ([5]; Salmonella enterica subsp. enterica serovar Typhimurium)
COc1cc2c(=O)c3c(O)c(C/C=C(\C)CCC=C(C)C)c(O)cc3oc2cc1O [COWAXANTHONE]	64 µg/mL (≈ 156 µM)	64 µg/mL (≈ 156 µM)	> 128 µg/mL	> 128 µg/mL	128 µg/mL (≈ 312 µM)	128 µg/mL (≈ 312 µM)	–	–	–
COc1cc2c(=O)c3c(O)c4c(cc3oc2cc1O)OC(C)(CCC=C(C)C)C=C4 (stereo not drawn)	32 µg/mL (≈ 78.3 µM)	64 µg/mL (≈ 157 µM)	> 128 µg/mL	> 128 µg/mL	128 µg/mL (≈ 313 µM)	128 µg/mL (≈ 313 µM)	–	–	–
CC(C)=CCC/C(C)=C/CC1(C/C=C(\C)CCC=C(C)C)C(=O)C(O)=Cc2oc3cc(O)cc(O)c3c(=O)c21 (stereo not drawn)	8 µg/mL (≈ 15 µM)	8 µg/mL (≈ 15 µM)	> 128 µg/mL	> 128 µg/mL	64 µg/mL (≈ 120 µM)	128 µg/mL (≈ 240 µM)	62.9%	36.4 µM	–
COc1c(O)cc2oc3cc(O)c(CC=C(C)C)c(O)c3c(=O)c2c1CC=C(C)C [MANGOSTIN]	8 µg/mL (≈ 19.5 µM)	8 µg/mL (≈ 19.5 µM)	64 µg/mL (≈ 156 µM)	64 µg/mL (≈ 156 µM)	64 µg/mL (≈ 156 µM)	128 µg/mL (≈ 312 µM)	72%	7.8 µM	–
CC(C)=CCC/C(C)=C/CC1(CC=C(C)C)C(=O)C(O)=Cc2oc3cc(O)cc(O)c3c(=O)c21 (stereo not drawn) [GARCINIANONE A]	4 µg/mL (≈ 8.61 µM)	2 µg/mL (≈ 4.31 µM)	64 µg/mL (≈ 138 µM)	64 µg/mL (≈ 138 µM)	64 µg/mL (≈ 138 µM)	128 µg/mL (≈ 276 µM)	66.7%	34 µM	–
COc1cc2oc3cc(OC)c(OC)c(CC=C(C)C)c3c(=O)c2c(O)c1CC=C(C)C	> 128 µg/mL	128 µg/mL (≈ 292 µM)	128 µg/mL (≈ 292 µM)	64 µg/mL (≈ 146 µM)	128 µg/mL (≈ 292 µM)	128 µg/mL (≈ 292 µM)	53.8%	–	–
COc1c(O)cc2oc3cc4c(c(O)c3c(=O)c2c1C/C=C(\C)CCC=C(C)C)C=CC(C)(C)O4	64 µg/mL (≈ 134 µM)	64 µg/mL (≈ 134 µM)	128 µg/mL (≈ 269 µM)	64 µg/mL (≈ 134 µM)	128 µg/mL (≈ 269 µM)	128 µg/mL (≈ 269 µM)	71.7%	18.6 µM	–
COc1cc2oc3cc(O)c4c(c3c(=O)c2c(O)c1CC=C(C)C)C=CC(C)(C)O4	128 µg/mL (≈ 313 µM)	128 µg/mL (≈ 313 µM)	128 µg/mL (≈ 313 µM)	> 128 µg/mL	128 µg/mL (≈ 313 µM)	128 µg/mL (≈ 313 µM)	50.8%	–	–
COc1cc2oc3cc(O)c4c(c3c(=O)c2c(O)c1CC=C(C)C)CCC(C)(C)O4	128 µg/mL (≈ 312 µM)	–	128 µg/mL (≈ 312 µM)	> 128 µg/mL	128 µg/mL (≈ 312 µM)	> 128 µg/mL	–	–	–
COc1cc2oc3cc4c(c(O)c3c(=O)c2c(CC=C(C)C)c1O)C=CC(C)(C)O4	128 µg/mL (≈ 313 µM)	128 µg/mL (≈ 313 µM)	> 128 µg/mL	> 128 µg/mL	128 µg/mL (≈ 313 µM)	128 µg/mL (≈ 313 µM)	–	–	–
COc1cc2oc3cc(O)c(OC)c(CC=C(C)C)c3c(=O)c2c(O)c1CC=C(C)C	16 µg/mL (≈ 37.7 µM)	4 µg/mL (≈ 9.42 µM)	> 128 µg/mL	> 128 µg/mL	128 µg/mL (≈ 302 µM)	128 µg/mL (≈ 302 µM)	73.1%	8.7 µM	–
COc1c(O)cc2oc3cc4c(c(O)c3c(=O)c2c1CC=C(C)C)C=CC(C)(C)O4 [MANGOSTANIN]	4 µg/mL (≈ 9.79 µM)	8 µg/mL (≈ 19.6 µM)	64 µg/mL (≈ 157 µM)	> 128 µg/mL	128 µg/mL (≈ 313 µM)	128 µg/mL (≈ 313 µM)	70.1%	34.6 µM	–
COc1c(O)cc2oc3cc(O)cc(O)c3c(=O)c2c1C/C=C(\C)CCC=C(C)C [RUBRAXANTHONE]	4 µg/mL (≈ 9.75 µM)	2 µg/mL (≈ 4.87 µM)	> 128 µg/mL	64 µg/mL (≈ 156 µM)	64 µg/mL (≈ 156 µM)	64 µg/mL (≈ 156 µM)	71.2%	23.4 µM	–
GENTAMICIN	–	–	–	0.25 µg/mL	–	2 µg/mL	–	–	0.125 µg/mL
C[C@H]1O[C@H](O[C@H]2[C@H](O)[C@@H](O)[C@@H](O[C@H]3[C@H](O)[C@@H](O)C(O)O[C@@H]3CO)O[C@@H]2CO)[C@H](O)[C@@H](O)[C@@H]1N[C@H]1C=C(CO)[C@@H](O)[C@H](O)[C@H]1O (stereo partly drawn) [ACARBOSE]	–	–	–	–	–	–	–	8 µM	–
CC(C)=CCC/C(C)=C\CC1(CC=C(C)C)C(=O)C(O)=Cc2oc3cc(O)cc(O)c3c(=O)c21 (stereo not drawn) [GARCINIANONE B]	2 µg/mL (≈ 4.31 µM)	2 µg/mL (≈ 4.31 µM)	64 µg/mL (≈ 138 µM)	64 µg/mL (≈ 138 µM)	64 µg/mL (≈ 138 µM)	128 µg/mL (≈ 276 µM)	69.1%	11.7 µM	–
CN[C@H](CC(C)C)C(=O)N[C@H]1C(=O)N[C@@H](CC(N)=O)C(=O)N[C@H]2C(=O)N[C@H]3C(=O)N[C@H](C(=O)N[C@H](C(=O)O)c4cc(O)cc(O)c4-c4cc3ccc4O)[C@H](O)c3ccc(c(Cl)c3)Oc3cc2cc(c3O[C@@H]2O[C@H](CO)[C@@H](O)[C@H](O)[C@H]2O[C@H]2C[C@](C)(N)[C@H](O)[C@H](C)O2)Oc2ccc(cc2Cl)[C@H]1O [VANCOMYCIN]	0.25 µg/mL (≈ 0.173 µM)	0.25 µg/mL (≈ 0.173 µM)	0.25 µg/mL (≈ 0.173 µM)	–	–	–	–	–	–
CC(C)=CCCC1(C)C=Cc2c(c(O)cc3oc4cc5c(c(O)c4c(=O)c23)C=CC(C)(C)O5)O1 (stereo not drawn)	64 µg/mL (≈ 139 µM)	128 µg/mL (≈ 278 µM)	> 128 µg/mL	> 128 µg/mL	64 µg/mL (≈ 139 µM)	128 µg/mL (≈ 278 µM)	–	–	–
CC(C)=CCC/C(C)=C\CC1(C/C=C(\C)CCC=C(C)C)C(=O)C(O)=Cc2oc3cc(O)cc(O)c3c(=O)c21 (stereo not drawn)	8 µg/mL (≈ 15 µM)	8 µg/mL (≈ 15 µM)	64 µg/mL (≈ 120 µM)	64 µg/mL (≈ 120 µM)	64 µg/mL (≈ 120 µM)	128 µg/mL (≈ 240 µM)	75.8%	55.3 µM	–
COc1cc2oc3cc4c(c(O)c3c(=O)c2c(CC=C(C)C)c1OC)C=CC(C)(C)O4	128 µg/mL (≈ 303 µM)	128 µg/mL (≈ 303 µM)	> 128 µg/mL	> 128 µg/mL	64 µg/mL (≈ 151 µM)	128 µg/mL (≈ 303 µM)	62.2%	26.2 µM	–
COc1cc2oc3cc(OC)c(CC=C(C)C)c(O)c3c(=O)c2c(CC=C(C)C)c1O	128 µg/mL (≈ 302 µM)	128 µg/mL (≈ 302 µM)	> 128 µg/mL	> 128 µg/mL	128 µg/mL (≈ 302 µM)	128 µg/mL (≈ 302 µM)	56.4%	–	–
COc1c(O)c(CC=C(C)C)c2oc3cc(O)c(CC=C(C)C)c(O)c3c(=O)c2c1CC=C(C)C	32 µg/mL (≈ 66.9 µM)	32 µg/mL (≈ 66.9 µM)	> 128 µg/mL	> 128 µg/mL	128 µg/mL (≈ 267 µM)	128 µg/mL (≈ 267 µM)	–	–	–
